Assays:
[1] = test system: Mus musculus; assay: Compound was evaluated for the effect on the uptake in mouse brain, at dose 78 mg/Kg (ip) after a time period of 30 min; format: functional, organism-based
Summary of the method: (§1)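 Mice received a single systemic dose (ip or sc) of ¹⁴C-labeled compound in 0.5 mL of 0.14 N saline or 25% propylene glycol/water, depending on the compound. Brain was taken at the stated time and homogenized in 8 mL of 1% SDS/6 M urea/EDTA in 0.03 M phosphate (pH 7.4). Aliquots were counted by liquid scintillation and expressed as nmol/g brain.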

[2] = test system: Mus musculus; assay: Ability to penetrate the blood-brain barrier of mice was evaluated by measuring the brain penetration index (BPI) at dose 67 mg/Kg, administered subcutaneously; format: functional, organism-based
Summary of the method: (§2)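 Balb-c mice (20 ± 2 g) received a single sc injection of the ¹⁴C-labeled ester in 0.5 mL of 25% propylene glycol in water. Brain and liver were removed at 5 min, weighed and homogenized in urea/SDS/EDTA phosphate protein solvent (pH 7.6). Aliquots were counted for ¹⁴C by liquid scintillation. BPI = brain amount per g as % of liver amount per g. Mean ± SEM, n = 3.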

[3] = test system: Mus musculus; assay: Percent amount of compound was determined in liver per gram of tissue after 5 min of administration at a dose of 67 mg/kg; format: functional, organism-based; parameters: dose 67 mg/kg; summary of the method: as §2
[4] = test system: Mus musculus; assay: BPI index was determined at 5 min after subcutaneous administration to mice; format: functional; summary of the method: as §2
[5] = test system: Mus musculus; assay: Compound was evaluated for the effect on the uptake in mouse brain, at dose 78 mg/kg (ip) after a time period of 5 min; format: functional, organism-based; parameters: dose 78 mg/kg; summary of the method: as §1
[6] = Octanol:water partition coefficient is evaluated; format: physicochemical
[7] = test system: Mus musculus; assay: Compound was evaluated for the effect on the uptake in mouse brain, at dose 78 mg/Kg (ip) after a time period of 15 min; format: functional, organism-based; summary of the method: as §1
[8] = test system: Mus musculus; assay: BPI index was determined at 5 min after subcutaneous administration; format: functional; summary of the method: as §2
[9] = test system: Mus musculus; assay: Ability to penetrate the blood-brain barrier of mice was evaluated by measuring the brain penetration index (BPI) at dose 3-39 mg/Kg, administered subcutaneously; range is 0.04-1.81; format: functional, organism-based
[10] = test system: Mus musculus; assay: Percent amount of compound was determined in liver per gram of tissue after 5 min of administration at a dose of 3-39 mg/Kg; range is 4.2-165; format: functional, organism-based

| K [6] | Compound | Uptake [1] | Uptake [2] | Uptake [3] | BPI [4] | Uptake [5] | Uptake [7] | BPI [8] | Uptake [9] | Uptake [10] |
| --- | --- | --- | --- | --- | --- | --- | --- | --- | --- | --- |
| 0.01 | NCCCC(=O)OCC(O)CO.O=C(O)C(F)(F)F (stereo unspecified) | 16.4 nM/g | 4.8 nM/g | 157 nM/g | 3 | 4.8 nM/g | 14 nM/g |  |  |  |
| 0.004 | NCCCC(=O)O [GAMMA-AMINOBUTYRIC ACID] |  |  |  |  |  |  | 0.96 | 0.04 nM/g | 4.2 nM/g |

From ChEMBL document CHEMBL1123057, “gamma-Aminobutyric acid esters. 2. Synthesis, brain uptake, and pharmacological properties of lipid esters of gamma-aminobutyric acid” (J Med Chem, 1985)
